Results from paper PMC11406440 (Food and chemical toxicology : an international journal …, 2024).

Legend:
[1] = tested on: NK cell function; experiment: NK assay; assay type: in vivo, mice; details: any effector to target ratios
[2] = tested on: spleen cells; experiment: Spleen immune phenotyping by flow cytometry; assay type: in vivo, B6C3F1 mice; details: 28 days; for Spleen B-cells frequency / Spleen B-cells number / Spleen CD4+ frequency / Spleen CD4+ number / Spleen CD8+ frequency / Spleen CD8+ number / Spleen CD11b + Ly6C+ frequency / Spleen CD11b + Ly6C+ number / Spleen CD11b + Ly6C- frequency / Spleen CD11b + Ly6C- number / Spleen CD11b+ frequency / Spleen CD11b+ number / Spleen CD86 B-cells / Spleen CD86 DCs / Spleen Cellularity / Spleen Dendritic Cells frequency / Spleen Dendritic Cells number / Spleen MHCII B-cells / Spleen MHCII DCs / Spleen NK frequency / Spleen NK number / Spleen Neutrophils frequency / Spleen Neutrophils number: mean ± SE
Method in brief: (§1)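 Female B6C3F1 mice (5/group) received 25 μl/ear of acetone vehicle or 1.25, 2.5 or 5% w/v test compound on the dorsal surface of each ear, once daily for 28 days. They were euthanized about 24 h later. Single-cell suspensions were made from both auricular dLNs, half a spleen or one ear pinna. Cells were Fc-blocked (anti-CD16/32), stained with surface antibody cocktails and acquired on an LSR II, with FMO gating controls.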

[3] = 14-days of 3 mg/kg/day oral exposure; ref Chang et al., 2018; cited from earlier work
[4] = tested on: dLN cells; experiment: Draining lymph node; assay type: in vivo, B6C3F1 mice; details: 28 days
Method in brief: as §1

[5] = tested on: B6C3F1 mice; experiment: Organ and body weights after 28-day dermal exposure; assay type: in vivo; details: 28 days
Method in brief: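 Female B6C3F1 mice (5/group) were treated topically on both ears (25 μl/ear) with acetone or 1.25, 2.5, 5% w/v test compound once daily for 28 days. They were weighed at necropsy about 24 h after the last dose. Liver, spleen, kidneys and thymus were cleaned of connective tissue and weighed. Organ weights were reported relative to body weight and uncorrected; dose trend was tested.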

[6] = tested on: mice; details: 7 days of 10 mg/kg oral exposure; ref Das et al., 2017; cited from earlier work
[7] = tested on: IgM response to SRBC; experiment: Spleen IgM response to SRBC; assay type: in vivo, B6C3F1 mice; details: 10 days
Method in brief: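 B6C3F1 mice, 5/group, dosed topically on dorsal surface of each ear (25 μl/ear) with acetone vehicle or test compound at 0.625, 1.25, 2.5% w/v once daily for 10 consecutive days. SRBC 7.5 × 10^7 i.v. given 4 days before CO2 euthanasia. Spleen cells plated at 1:30 and 1:120 in agar/DEAE-dextran with SRBC and guinea pig complement, 3 h at 37 °C. Plaques counted per 10^6 cells and per spleen. Mean ± SE.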

[8] = tested on: liver; experiment: Liver gene expression; assay type: in vivo, B6C3F1 mice
Method in brief: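 Mice were dosed daily on both ears (25 μl/ear; acetone vehicle or 1.25, 2.5, 5% w/v) for 28 days. Half an ear pinna or the caudate liver lobe was homogenized in Buffer RLT, and total RNA was column-isolated with DNase treatment. TaqMan qPCR gave relative fold change (2−ΔΔCT) versus vehicle controls, normalized to β-actin. Liver used 4–5 mice/group, one-way ANOVA/Dunnett or Kruskal-Wallis/Dunn.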

[9] = PFHxS exposure, 28 days (discussion, approximate)
[10] = all three concentrations of PFHxS, 28 days

## O=S(=O)(O)C(F)(F)C(F)(F)C(F)(F)C(F)(F)C(F)(F)C(F)(F)F [PFHxS, Perfluorohexane sulfonic acid]
[1]
  NK cell function: No significant decreases
[2]; 1.25% PFHxS
  Spleen B-cells frequency: 31.48 ± 0.59%
  Spleen B-cells number: 2.50 ± 0.38 x 10^7
  Spleen CD4+ frequency: 24.60 ± 0.70%
  Spleen CD4+ number: 1.95 ± 0.30 x 10^7
  Spleen CD8+ frequency: 15.12 ± 0.73%
  Spleen CD8+ number: 11.70 ± 1.45 x 10^6
  Spleen CD11b + Ly6C+ frequency: 1.11 ± 0.09%
  Spleen CD11b + Ly6C+ number: 9.05 ± 1.59 x 10^5
  Spleen CD11b + Ly6C- frequency: 2.63 ± 0.16 %
  Spleen CD11b + Ly6C- number: 21.00 ± 3.46 x 10^5
  Spleen CD11b+ frequency: 3.90 ± 0.21%
  Spleen CD11b+ number: 3.13 ± 0.51 x 10^6
  Spleen CD86 B-cells: 341.20 ± 16.00 MFI
  Spleen CD86 DCs: 1733.80 ± 46.13 MFI
  Spleen Cellularity: 7.91 ± 1.16 x 10^7
  Spleen Dendritic Cells frequency: 3.33 ± 0.32%
  Spleen Dendritic Cells number: 2.70 ± 0.48 x 10^6
  Spleen MHCII B-cells: 1334.60 ± 89.70 MFI
  Spleen MHCII DCs: 4141.40 ± 112.06 MFI
  Spleen NK frequency: 2.52 ± 0.17%
  Spleen NK number: 20.00 ± 3.26 x 10^5
  Spleen Neutrophils frequency: 1.76 ± 0.14%
  Spleen Neutrophils number: 14.00 ± 2.38 x 10^5
[2]; 1.25%, 2.5%, 5% PFHxS
  Spleen eosinophils frequency and number: decrease
[2]; 2.5% PFHxS
  Spleen B-cells frequency: 32.48 ± 0.37%
  Spleen B-cells number: 1.62 ± 0.19 x 10^7
  Spleen CD4+ frequency: 26.26 ± 0.79 %
  Spleen CD4+ number: 1.30 ± 0.13 x 10^7
  Spleen CD8+ frequency: 16.74 ± 0.56 %
  Spleen CD8+ number: 8.25 ± 0.73 x 10^6
  Spleen CD11b + Ly6C+ frequency: 0.72 ± 0.11 %
  Spleen CD11b + Ly6C+ number: 3.77 ± 0.85 x 10^5
  Spleen CD11b + Ly6C- frequency: 2.21 ± 0.13 %
  Spleen CD11b + Ly6C- number: 11.20 ± 1.52 x 10^5
  Spleen CD11b+ frequency: 3.07 ± 0.21 %
  Spleen CD11b+ number: 1.56 ± 0.24 x 10^6
  Spleen CD86 B-cells: 280.80 ± 10.49 MFI
  Spleen CD86 DCs: 1677.40 ± 60.65 MFI
  Spleen Cellularity: 4.99 ± 0.55 x 10^7
  Spleen Dendritic Cells frequency: 3.36 ± 0.48%
  Spleen Dendritic Cells number: 1.71 ± 0.33 x 10^6
  Spleen MHCII B-cells: 1235.60 ± 111.64 MFI
  Spleen MHCII DCs: 4003.00 ± 145.61 MFI
  Spleen NK frequency: 2.19 ± 0.06 %
  Spleen NK number: 10.90 ± 1.04 x 10^5
  Spleen Neutrophils frequency: 1.69 ± 0.21%
  Spleen Neutrophils number: 8.87 ± 2.15 x 10^5
[2]; 5% PFHxS
  Spleen B-cells frequency: 30.06 ± 0.55 %
  Spleen B-cells number: 1.11 ± 0.15 x 10^7
  Spleen CD4+ frequency: 26.90 ± 0.70 %
  Spleen CD4+ number: 0.99 ± 0.12 x 10^7
  Spleen CD8+ frequency: 18.12 ± 0.59 %
  Spleen CD8+ number: 6.58 ± 0.73 x 10^6
  Spleen CD11b + Ly6C+ frequency: 0.68 ± 0.13 %
  Spleen CD11b + Ly6C+ number: 2.52 ± 0.56 x 10^5
  Spleen CD11b + Ly6C- frequency: 1.69 ± 0.13 %
  Spleen CD11b + Ly6C- number: 6.28 ± 0.91 x 10^5
  Spleen CD11b+ frequency: 2.49 ± 0.24 %
  Spleen CD11b+ number: 0.93 ± 0.15 x 10^6
  Spleen CD86 B-cells: 302.60 ± 14.79 MFI
  Spleen CD86 DCs: 1754.60 ± 67.69 MFI
  Spleen Cellularity: 3.68 ± 0.45 x 10^7
  Spleen Dendritic Cells frequency: 3.34 ± 0.31%
  Spleen Dendritic Cells number: 1.26 ± 0.20 x 10^6
  Spleen MHCII B-cells: 1093.20 ± 94.51 MFI
  Spleen MHCII DCs: 3854.60 ± 88.79 MFI
  Spleen NK frequency: 1.71 ± 0.17 %
  Spleen NK number: 6.35 ± 0.96 x 10^5
  Spleen Neutrophils frequency: 2.51 ± 0.34 %
  Spleen Neutrophils number: 9.14 ± 1.54 x 10^5
[3]
  Serum concentration: 180 µg/mL
[4]; 1.25%, 2.5%, and 5% PFHxS
  dLN CD4+ T cell number: significant decrease
[4]; 2.5%, 5% PFHxS
  dLN CD8+ T cell frequency: increase
  dLN eosinophil frequency and number: increase
[4]; 5% PFHxS
  dLN mean fluorescence intensity of CD86 on B cells: increase
  dLN mean fluorescence intensity of MHCII on B cells: increase
  dLN total DC number: increase
[5]; 1.25% PFHxS dermal
  Liver weight (% of body weight) increase vs. vehicle-treated mice: 162%
  Spleen weight (% of body) decrease: 25%
[5]; 1.25, 2.5, 5% PFHxS dermal
  Mass of kidneys not corrected for body weight: significant decreases
  Mass of liver not corrected for body weight: significant increases
  Mass of spleen not corrected for body weight: significant decreases
  Mass of thymus not corrected for body weight: significant decreases
[5]; 1.25-5% PFHxS dermal
  Kidney weight (as % of body weight): No change
[5]; 2.5% PFHxS dermal
  Liver weight (% of body weight) increase vs. vehicle-treated mice: 172%
  Spleen weight (% of body) decrease: 37%
  Thymus weight (% of body) decrease: 44%
[5]; 5% PFHxS dermal
  Body weight decrease: 14%
  Liver weight (% of body weight) increase vs. vehicle-treated mice: 205%
  Spleen weight (% of body) decrease: 38%
  Thymus weight (% of body) decrease: 47%
[6]
  Increase in liver weight: ~ 60%
[7]; 1.25% PFHxS dermal
  Decrease in specific IgM activity against SRBC (PFC/10^6 cells) vs vehicle: 50.7%
  Decrease in total IgM activity against SRBC (PFC/spleen) vs vehicle: 57.9%
[7]; 2.5% PFHxS dermal
  Decrease in specific IgM activity against SRBC (PFC/10^6 cells) vs vehicle: 49.9%
  Decrease in total IgM activity against SRBC (PFC/spleen) vs vehicle: 60.3%
[8]; 1.25% PFHxS, 28 days
  Liver Cyp7a1 gene expression: Decreases
[8]; 1.25% and 2.5% PFHxS, 28 days
  Liver Pparδ gene expression: decrease
[8]; 1.25% and 5% PFHxS, 28 days
  Liver Pparγ gene expression: increase
[8]; 1.25-5% PFHxS, 28 days
  Liver Pparα gene expression: No change
[8]; 2.5% PFHxS, 28 days
  Liver Apoa1 gene expression: Decreases
  Liver Serpine1 gene expression, fold increase: 52 fold
[8]; 5% PFHxS, 28 days
  Liver Acox1 gene expression, fold increase: 6.7 fold
  Liver Avpr1a gene expression: Decreases
  Liver Cd36 gene expression, fold increase: 23 fold
  Liver Cpt1b gene expression, fold increase: 33 fold
  Liver Cyp4a10 gene expression, fold increase: 22 fold
  Liver Ehhadh gene expression, fold increase: 61 fold
  Liver Lpl gene expression, fold increase: 30 fold
  Liver Pla2g12a gene expression, fold increase: 16 fold
[8]; [9]
  Liver Acox1 gene expression, fold increase: ~ 6 fold
  Liver Ehhadh gene expression, fold increase: ~ 50 fold
[8]; [10]
  Liver Cd36 gene expression, fold increase: ~ 25 fold
  Liver Lpl gene expression, fold increase: ~ 25 fold
